# Measurements from paper PMC2903386 (The Journal of Biological Chemistry, 2010).
# B1: serpin F2/α2-antiplasmin: plasmin-specific inhibitor (protein, UniProt P08697 40-491, looked up)
# Alpha-2-antiplasmin: NQEQVSPLTLLKLGNQEPGGQTALKSPPGVCSRDPTPEQTHRLARAMMAFTADLFSLVAQTSTCPNLILSPLSVALALSHLALGAQNHTLQRLQQVLHAGSGPCLPHLLSRLCQDLGPGAFRLAARMYLQKGFPIKEDFLEQSEQLFGAKPVSLTGKQEDDLANINQWVKEATEGKIQEFLSGLPEDTVLLLLNAIHFQGFWRNKFDPSLTQRDSFHLDEQFTVPVEMMQARTYPLRWFLLEQPEIQVAHFPFKNNMSFVVLVPTHFEWNVSQVLANLSWDTLHPPLVWERPTKVRLPKLYLKHQMDLVATLSQLGLQELFQAPDLRGISEQSLVVSGVQHQSTLELSEVGVEAAAATSIAMSRMSLSSFSVNRPFLFFIFEDTTGLPLFVGSVRNPNPSAPRELKEQQDSPGNKDFLQSLKGFPRGDKLFGPDLKLVPPMEEDYPQFGSPK
# Columns and labels:
# plasmin [1] = assay: 50 nM plasmin; conditions: human recombinant, 37 °C, up to 2 h
# neutrophil elastase = assay: 50 nM enzyme in the manufacturer's recommended buffer; conditions: up to 4 h
# MMP-2 = MMP-2 (Homo sapiens, UniProt P08253); assay: Cleavage by purified MMP-2; format: in vitro ADME; conditions: 5 μM Cy5-labeled peptide, 50 nM enzyme, 2 h, Tricine gel, UVP software
# Sequence of MMP-2 (P08253 110-660): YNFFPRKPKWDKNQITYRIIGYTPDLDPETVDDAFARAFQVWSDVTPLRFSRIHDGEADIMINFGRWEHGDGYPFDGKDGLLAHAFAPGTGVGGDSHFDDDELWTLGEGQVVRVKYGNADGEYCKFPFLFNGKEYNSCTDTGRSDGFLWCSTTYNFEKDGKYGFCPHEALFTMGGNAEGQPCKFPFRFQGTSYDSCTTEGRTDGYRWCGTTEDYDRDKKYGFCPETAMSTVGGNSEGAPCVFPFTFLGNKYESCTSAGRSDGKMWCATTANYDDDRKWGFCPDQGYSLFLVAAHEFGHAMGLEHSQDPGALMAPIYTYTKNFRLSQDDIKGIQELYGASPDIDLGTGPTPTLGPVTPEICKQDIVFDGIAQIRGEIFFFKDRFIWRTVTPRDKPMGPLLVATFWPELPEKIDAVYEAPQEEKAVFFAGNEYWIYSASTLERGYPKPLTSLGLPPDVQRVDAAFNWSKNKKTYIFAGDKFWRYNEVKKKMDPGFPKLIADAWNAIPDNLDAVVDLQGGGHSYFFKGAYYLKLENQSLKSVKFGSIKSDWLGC
# Procedure, shortened: (§1)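 Commercial active purified enzymes were each used at 50 nM with 5 μM Cy5-labeled test peptide in the manufacturer's recommended buffer. The figure legend gives 2 h; the methods text gives 4 h. Samples were boiled 1 min in Tricine sample buffer, run on 10–20% Tricine gels and imaged (ex 628 ± 20 nm, em >700 nm). Percent cleaved versus uncleaved was quantitated from gel fluorescence.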
# MMP-9 = MMP-9 (Homo sapiens, UniProt P14780); assay: Cleavage by purified MMP-9; format: in vitro ADME; conditions: 5 μM Cy5-labeled peptide, 50 nM enzyme, 2 h, Tricine gel, UVP software
# Sequence of MMP-9 (P14780 107-707 limits assumed): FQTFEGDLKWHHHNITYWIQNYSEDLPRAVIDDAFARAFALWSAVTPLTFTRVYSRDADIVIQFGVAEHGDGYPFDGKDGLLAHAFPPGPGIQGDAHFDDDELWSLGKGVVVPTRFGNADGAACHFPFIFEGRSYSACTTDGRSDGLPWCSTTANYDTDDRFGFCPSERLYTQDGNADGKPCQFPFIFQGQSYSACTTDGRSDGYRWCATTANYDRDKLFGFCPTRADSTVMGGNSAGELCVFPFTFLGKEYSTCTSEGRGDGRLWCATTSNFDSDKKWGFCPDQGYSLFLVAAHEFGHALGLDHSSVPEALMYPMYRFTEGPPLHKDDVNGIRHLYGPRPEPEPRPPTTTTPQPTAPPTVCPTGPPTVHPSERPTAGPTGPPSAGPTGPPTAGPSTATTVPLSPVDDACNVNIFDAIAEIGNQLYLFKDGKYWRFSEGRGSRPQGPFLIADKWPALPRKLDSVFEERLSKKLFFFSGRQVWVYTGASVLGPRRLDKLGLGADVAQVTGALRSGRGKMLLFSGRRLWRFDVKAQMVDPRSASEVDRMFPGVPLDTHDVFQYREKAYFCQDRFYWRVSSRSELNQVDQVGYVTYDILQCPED
# Procedure, shortened: as §1
# Tumor uptake = format: in vivo; conditions: nude, mouse, tumor (MDA-MB-435 M4A4 xenograft), iv, 10 nmol
# Procedure, shortened: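 After imaging, mice were euthanized with isoflurane. 30 mg of each tissue was homogenized in 100 μl Tris pH 7.6 with 1% SDS, heated to 85 °C for 10 min, microwaved 10 s and spun at 20,500 × g for 15 min, then imaged. Tissue-specific spiked standards calibrated fluorescence. SUV = tissue peptide molality ÷ injected dose (mol/kg body weight). Values are means ± S.D.; two-tailed t tests.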
# leukocyte elastase = leukocyte elastase (Homo sapiens, UniProt P08246); assay: Cleavage by leukocyte elastase; format: in vitro ADME; conditions: 5 μM Cy5-labeled peptide, leukocyte elastase (ELA-2 from a different source), gel
# Sequence of leukocyte elastase (P08246 30-267): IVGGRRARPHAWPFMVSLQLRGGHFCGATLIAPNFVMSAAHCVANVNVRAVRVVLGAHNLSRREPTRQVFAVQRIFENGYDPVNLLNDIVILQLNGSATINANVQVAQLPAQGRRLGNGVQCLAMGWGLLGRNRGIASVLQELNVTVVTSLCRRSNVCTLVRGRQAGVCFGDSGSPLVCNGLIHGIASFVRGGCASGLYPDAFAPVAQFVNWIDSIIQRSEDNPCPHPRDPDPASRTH
# Procedure, shortened: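 Commercial active-form purified enzyme at 50 nm was incubated with 5 μm Cy5-labeled peptide in the manufacturer's recommended buffer. Samples were mixed with Tricine sample buffer, boiled 1 min, and resolved on 10–20% Tricine acrylamide gels. Gels were imaged quantitatively at excitation 628 ± 20 nm and emission >700 nm, and the percentage of cleaved versus uncleaved peptide was quantified.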
# cathepsin B = cathepsin B (Homo sapiens, UniProt P07858); assay: Cleavage by purified cathepsin B; format: in vitro ADME; conditions: 5 μM Cy5-labeled peptide, 50 nM enzyme, 2 h, Tricine gel, UVP software
# Procedure, shortened: as §1
# [2] = biological target: tissue plasminogen activator (Homo sapiens, UniProt P00750); assay: Cleavage by purified tissue plasminogen activator; format: in vitro ADME; conditions: 5 μM Cy5-labeled peptide, 50 nM enzyme, 2 h, Tricine gel, UVP software
# Sequence of tissue plasminogen activator (P00750 36-562): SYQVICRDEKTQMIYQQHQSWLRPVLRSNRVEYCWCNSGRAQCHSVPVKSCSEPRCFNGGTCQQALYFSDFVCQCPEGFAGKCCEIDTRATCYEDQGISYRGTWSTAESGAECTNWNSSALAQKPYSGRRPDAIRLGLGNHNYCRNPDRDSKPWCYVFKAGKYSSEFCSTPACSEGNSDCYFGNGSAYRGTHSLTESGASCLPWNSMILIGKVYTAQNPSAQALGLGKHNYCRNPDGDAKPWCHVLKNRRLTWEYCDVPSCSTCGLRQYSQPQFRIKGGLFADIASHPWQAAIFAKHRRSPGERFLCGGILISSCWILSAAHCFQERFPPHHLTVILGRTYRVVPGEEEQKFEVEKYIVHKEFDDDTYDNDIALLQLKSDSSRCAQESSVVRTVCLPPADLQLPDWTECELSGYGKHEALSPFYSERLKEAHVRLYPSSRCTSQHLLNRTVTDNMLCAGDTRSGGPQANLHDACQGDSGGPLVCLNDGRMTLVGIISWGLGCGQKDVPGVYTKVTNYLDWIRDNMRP
# Procedure, shortened: as §1
# factor Xa = factor Xa (Homo sapiens, UniProt P00742); assay: Cleavage by purified factor Xa; format: in vitro ADME; conditions: 5 μM Cy5-labeled peptide, 50 nM enzyme, 2 h, Tricine gel, UVP software
# Procedure, shortened: as §1
# matriptase [3] = biological target: matriptase (Homo sapiens, UniProt Q9Y5Y6); assay: Cleavage by purified matriptase; format: in vitro ADME; conditions: purified enzyme; data not shown
# Sequence of matriptase (Homo sapiens, UniProt Q9Y5Y6) (Q9Y5Y6 615-855 limits assumed, species assumed): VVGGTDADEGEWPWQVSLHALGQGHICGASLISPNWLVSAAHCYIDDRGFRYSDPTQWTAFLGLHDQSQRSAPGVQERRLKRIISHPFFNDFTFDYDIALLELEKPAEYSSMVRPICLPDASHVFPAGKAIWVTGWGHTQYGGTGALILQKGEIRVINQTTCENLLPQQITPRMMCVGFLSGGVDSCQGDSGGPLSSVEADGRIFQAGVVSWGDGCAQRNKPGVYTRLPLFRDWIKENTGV
# [4] = Cleavage of ACPP by PyMT tumor cystic fluid; format: in vitro ADME, mouse; conditions: 5 μM Cy5-labeled peptide, 2% cystic fluid from PyMT tumors, 2 h, 37 °C, gel
# Procedure, shortened: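 Cystic fluid was aspirated with a 28-gauge syringe from surgically exposed fluid-filled mammary tumor nodules of PyMT mice. 5 μM Cy5 peptide in PBS with 1 μM ZnCl2 was digested with cystic fluid (2%) at 37 °C. Aliquots were taken from 20 min to 18 h, with 2 h reported. Protease inhibitors (e.g. Ca-DTPA, TPEN, aprotinin, E-64, leupeptin, pepstatin A) were used at manufacturers' recommended concentrations. Read-out was gel fluorescence.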
# MMP-13 [5] = biological target: MMP-13 (Homo sapiens, UniProt P45452); assay: Cleavage by purified MMP-13; format: in vitro ADME; conditions: purified enzyme; data not shown
# MMP-14 = assay: Cleavage by purified MMP-14; format: in vitro ADME
# Procedure, shortened: as §1
# [6] = biological target: urokinase plasminogen activator (Homo sapiens, UniProt P00749); assay: Cleavage by purified urokinase plasminogen activator; format: in vitro ADME
# Procedure, shortened: as §1
# PyMT mammary tumors = assay: Fluorescence imaging contrast in PyMT tumor-bearing mice; format: in vivo, mouse; conditions: live mice, 100 μl of 100 μM Cy5-labeled ACPP, imaged 6 h post injection
# Procedure, shortened: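 PyMT transgenic mice bearing spontaneous mammary tumors were anesthetized with ketamine 80 mg/kg plus midazolam 5 mg/kg (1:1) and weighed. They were injected via the tail vein with Cy5 peptide: free peptide 100 μl of 100 μM (10 nmol) or albumin-reactive peptide 100 μl of 30 μM (3 nmol). Maestro imaging (ex 640 ± 24 nm, em >700 nm) was done at 6 h or 48 h, comparing tumor with adjacent normal tissue.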
# pancreatic elastase = pancreatic elastase (Sus scrofa, UniProt P00772); assay: Cleavage by pancreatic elastase; format: in vitro ADME, porcine; conditions: 5 μM Cy5-labeled peptide, pancreatic elastase (ELA-1), gel
# Sequence of pancreatic elastase (P00772 27-266): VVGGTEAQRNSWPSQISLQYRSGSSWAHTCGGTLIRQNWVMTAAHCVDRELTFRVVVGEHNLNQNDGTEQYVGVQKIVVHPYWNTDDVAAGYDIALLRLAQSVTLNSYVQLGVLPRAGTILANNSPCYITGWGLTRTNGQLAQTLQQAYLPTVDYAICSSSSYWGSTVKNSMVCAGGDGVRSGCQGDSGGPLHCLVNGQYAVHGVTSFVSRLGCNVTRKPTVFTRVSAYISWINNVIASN
# Procedure, shortened: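 5 μM Cy5-labeled test peptide was exposed to pancreatic elastase (ELA-1), with or without 60 μM α1-antitrypsin. Neutrophil/leukocyte elastase (two sources) and tumor extract (2.0 to 0.25%) were tested in parallel. Cleavage was read from fluorescent Tricine gel electrophoresis.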
# cathepsin L = cathepsin L (Homo sapiens, UniProt P07711); assay: Cleavage by purified cathepsin L; format: in vitro ADME; conditions: 5 μM Cy5-labeled peptide, 50 nM enzyme, 2 h, Tricine gel, UVP software
# Sequence of cathepsin L (P07711 114-333): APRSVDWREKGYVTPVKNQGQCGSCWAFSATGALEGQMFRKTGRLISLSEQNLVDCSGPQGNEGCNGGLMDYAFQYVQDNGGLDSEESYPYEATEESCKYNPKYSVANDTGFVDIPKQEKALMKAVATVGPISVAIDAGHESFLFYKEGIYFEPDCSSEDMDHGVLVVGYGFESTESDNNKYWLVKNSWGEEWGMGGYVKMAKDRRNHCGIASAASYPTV
# Procedure, shortened: as §1
# MMP12 = MMP12 (Homo sapiens, UniProt P39900); assay: Cleavage by purified MMP12; format: in vitro ADME; conditions: purified enzyme; at times only visible upon gel overexposure
# kallikrein 5 = kallikrein 5 (Homo sapiens, UniProt Q9Y337); assay: Cleavage by purified kallikrein 5; format: in vitro ADME; conditions: 5 μM Cy5-labeled peptide, 50 nM enzyme, 2 h, Tricine gel, UVP software
# Procedure, shortened: as §1
# factor VIIa = assay: Cleavage by purified factor VIIa; format: in vitro ADME; conditions: human
# Procedure, shortened: as §1
# factor XIa = factor XIa (Homo sapiens, UniProt P03951); assay: Cleavage by purified factor XIa; format: in vitro ADME; conditions: 5 μM Cy5-labeled peptide, 50 nM enzyme, 2 h, Tricine gel, UVP software
# Sequence of factor XIa (P03951 388-625 limits assumed): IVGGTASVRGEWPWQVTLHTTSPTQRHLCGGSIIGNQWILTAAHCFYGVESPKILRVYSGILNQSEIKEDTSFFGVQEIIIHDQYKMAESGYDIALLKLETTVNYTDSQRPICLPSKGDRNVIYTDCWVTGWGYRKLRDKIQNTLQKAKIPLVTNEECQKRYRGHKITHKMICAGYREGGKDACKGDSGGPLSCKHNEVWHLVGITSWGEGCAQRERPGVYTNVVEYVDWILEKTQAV
# Sequence of factor XIa (P03951 19-387 partner limits assumed): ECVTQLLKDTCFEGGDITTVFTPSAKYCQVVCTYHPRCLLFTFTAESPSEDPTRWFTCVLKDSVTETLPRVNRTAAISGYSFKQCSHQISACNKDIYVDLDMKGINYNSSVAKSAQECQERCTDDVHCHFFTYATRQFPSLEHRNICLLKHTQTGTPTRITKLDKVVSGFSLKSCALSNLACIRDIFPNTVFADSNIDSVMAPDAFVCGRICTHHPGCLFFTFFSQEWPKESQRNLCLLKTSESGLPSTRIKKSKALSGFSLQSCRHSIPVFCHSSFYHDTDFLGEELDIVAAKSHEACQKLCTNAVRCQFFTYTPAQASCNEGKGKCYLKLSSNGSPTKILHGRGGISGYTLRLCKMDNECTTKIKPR
# Procedure, shortened: as §1
# cathepsin H = assay: Cleavage by purified cathepsin H; format: in vitro ADME; conditions: human
# Procedure, shortened: as §1
# [7] = Tumor standardized uptake value; format: in vivo; conditions: PyMT, mouse, iv, 10 nmol
# thrombin = thrombin (Homo sapiens, UniProt P00734); assay: Cleavage by purified thrombin; format: in vitro ADME; conditions: 5 μM Cy5-labeled peptide, 50 nM enzyme, 2 h, Tricine gel, UVP software
# Procedure, shortened: as §1
# factor XIIa = factor XIIa (Homo sapiens, UniProt P00748); assay: Cleavage by purified factor XIIa; format: in vitro ADME; conditions: 5 μM Cy5-labeled peptide, 50 nM enzyme, 2 h, Tricine gel, UVP software
# Sequence of factor XIIa (P00748 373-615 limits assumed): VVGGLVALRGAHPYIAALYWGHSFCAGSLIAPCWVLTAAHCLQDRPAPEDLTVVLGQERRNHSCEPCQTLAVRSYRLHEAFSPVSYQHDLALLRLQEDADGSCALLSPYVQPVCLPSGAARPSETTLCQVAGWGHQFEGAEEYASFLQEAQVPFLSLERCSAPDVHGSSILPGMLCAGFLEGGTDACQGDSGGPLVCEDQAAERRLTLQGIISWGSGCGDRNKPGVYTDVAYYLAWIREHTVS
# Procedure, shortened: as §1
# legumain [8] = biological target: legumain (Homo sapiens, UniProt Q99538); assay: Cleavage by purified legumain; format: in vitro ADME; conditions: purified enzyme; data not shown
# Sequence of legumain (Homo sapiens, UniProt Q99538) (Q99538 18-323 limits assumed, species assumed): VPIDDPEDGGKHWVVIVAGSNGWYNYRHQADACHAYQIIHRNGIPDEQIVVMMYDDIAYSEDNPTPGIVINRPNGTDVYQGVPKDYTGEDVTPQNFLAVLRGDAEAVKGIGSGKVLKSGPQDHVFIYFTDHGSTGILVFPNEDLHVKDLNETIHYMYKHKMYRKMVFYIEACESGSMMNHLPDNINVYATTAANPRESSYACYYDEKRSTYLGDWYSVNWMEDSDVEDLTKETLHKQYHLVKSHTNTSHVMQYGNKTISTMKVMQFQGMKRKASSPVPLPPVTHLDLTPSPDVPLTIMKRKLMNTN
# MMP-8 [9] = biological target: MMP-8 (Homo sapiens, UniProt P22894); assay: Cleavage by purified MMP-8; format: in vitro ADME; conditions: purified enzyme; data not shown
# Sequence of MMP-8 (Homo sapiens, UniProt P22894) (P22894 101-467, species assumed): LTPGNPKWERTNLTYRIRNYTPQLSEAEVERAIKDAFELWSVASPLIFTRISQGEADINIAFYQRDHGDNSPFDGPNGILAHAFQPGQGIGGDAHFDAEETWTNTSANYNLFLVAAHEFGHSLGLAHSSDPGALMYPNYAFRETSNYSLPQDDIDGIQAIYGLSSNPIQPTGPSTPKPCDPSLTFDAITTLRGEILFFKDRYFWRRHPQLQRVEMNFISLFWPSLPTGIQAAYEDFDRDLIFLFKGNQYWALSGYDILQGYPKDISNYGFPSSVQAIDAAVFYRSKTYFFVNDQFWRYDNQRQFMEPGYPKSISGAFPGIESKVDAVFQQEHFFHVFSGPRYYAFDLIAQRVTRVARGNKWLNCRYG
# factor IXa = factor IXa (Homo sapiens, UniProt P00740); assay: Cleavage by purified factor IXa; format: in vitro ADME; conditions: 5 μM Cy5-labeled peptide, 50 nM enzyme, 2 h, Tricine gel, UVP software
# Procedure, shortened: as §1
# legumain [10] = assay: legumain
# matriptase [11] = assay: matriptase
# MMP-13 [12] = assay: MMP-13
# enterokinase = assay: enterokinase; conditions: up to 2 h
# [13] = test system: prostate-specific antigen; assay: prostate-specific antigen; conditions: up to 2 h
# hepsin = assay: hepsin; conditions: up to 2 h
# MMP-8 [14] = assay: MMP-8
# [15] = Effect of inhibitors on cleavage of RLQLKL ACPP by PyMT tumor cystic fluid; format: biochemical, mouse; conditions: 5 μM Cy5-labeled RLQLKL ACPP, 2% cystic fluid, 2 h; 5 mM Ca-DTPA, 50 μM TPEN, 18 μM SB3CT, 50 nM GM6001, 0.26 μM prinomastat, 150 nM aprotinin, 100 μM leupeptin, 60 μM α1-antitrypsin; gel
# Procedure, shortened: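 Cystic fluid was aspirated by syringe from surgically exposed fluid-filled mammary tumor nodules of PyMT mice. The 5 μm Cy5 peptide was incubated at 37 °C for 2 h in PBS with 1 μm ZnCl2. Inhibitors were used at manufacturer-recommended concentrations, including 10 μm E-64, 1 μm pepstatin A, protease inhibitor mixture III (1:1000) and mixture III plus DTPA. Cleavage was read by Tricine gel electrophoresis and Cy5 fluorescence imaging.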
# [16] = Effect of inhibitors on cleavage of RLQLKL ACPP by tumor extract; format: biochemical, mouse; conditions: 5 μM Cy5-labeled RLQLKL ACPP, tumor extract 2.0 to 0.25%; 60 μM α1-antitrypsin; gel
# Procedure, shortened: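 Fresh tumor tissue was gently homogenized in PBS on ice and spun at 14,000 × g for 1 min; the supernatant served as the extract. The 5 μm Cy5 peptide was digested at 37 °C in PBS containing 1 μm ZnCl2, with or without 60 μm α1-antitrypsin. Aliquots were taken from 20 min to 18 h, with the 2-h point reported. Cleavage was quantified by Tricine gel and fluorescence imaging.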
# plasmin [17] = biological target: plasmin (Homo sapiens, UniProt P00747); assay: Effect of inhibitor on plasmin cleavage of RLQLKL ACPP; format: biochemical; conditions: 5 μM Cy5-labeled RLQLKL ACPP, gel
# Sequence of plasmin (Homo sapiens, UniProt P00747) (P00747 581-810 limits assumed): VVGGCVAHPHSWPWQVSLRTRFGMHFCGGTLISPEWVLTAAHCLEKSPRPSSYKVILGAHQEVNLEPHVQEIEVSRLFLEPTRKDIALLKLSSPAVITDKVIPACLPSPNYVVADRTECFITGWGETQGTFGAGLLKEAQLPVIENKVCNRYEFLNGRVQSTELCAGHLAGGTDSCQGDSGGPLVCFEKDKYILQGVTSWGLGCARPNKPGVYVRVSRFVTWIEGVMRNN
# Sequence of plasmin (Homo sapiens, UniProt P00747) (P00747 97-580 partner limits assumed): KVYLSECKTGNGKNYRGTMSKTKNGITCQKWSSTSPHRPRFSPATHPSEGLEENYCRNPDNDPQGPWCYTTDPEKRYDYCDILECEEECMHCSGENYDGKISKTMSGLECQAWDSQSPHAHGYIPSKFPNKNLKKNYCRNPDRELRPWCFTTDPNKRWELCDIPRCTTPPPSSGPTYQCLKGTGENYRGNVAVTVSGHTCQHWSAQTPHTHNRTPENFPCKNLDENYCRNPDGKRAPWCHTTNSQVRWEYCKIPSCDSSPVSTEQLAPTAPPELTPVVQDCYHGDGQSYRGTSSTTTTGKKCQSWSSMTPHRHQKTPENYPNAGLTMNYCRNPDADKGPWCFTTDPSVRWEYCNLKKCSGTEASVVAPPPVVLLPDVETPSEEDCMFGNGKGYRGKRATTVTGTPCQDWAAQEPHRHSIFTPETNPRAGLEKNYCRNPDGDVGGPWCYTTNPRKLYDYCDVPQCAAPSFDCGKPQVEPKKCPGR
molecule,measurement,setting,value
H2N-e9-(ahx)-RLQLK(Ac)L-r9-c-(Cy5)-NH2,not cleaved,plasmin [1],not cleaved by plasmin (2 h)
same,fragment found,neutrophil elastase,"K(Ac)Lr9c-(Cy5), major"
CC[N+]1=C(C=CC=CC=C2N(CCCCCC(=O)NCCN3C(=O)CC(SC[C@@H](NC(=O)[C@@H](CCCNC(=N)N)NC(=O)[C@@H](CCCNC(=N)N)NC(=O)[C@@H](CCCNC(=N)N)NC(=O)[C@@H](CCCNC(=N)N)NC(=O)[C@@H](CCCNC(=N)N)NC(=O)[C@@H](CCCNC(=N)N)NC(=O)[C@@H](CCCNC(=N)N)NC(=O)[C@@H](CCCNC(=N)N)NC(=O)[C@@H](CCCNC(=N)N)NC(=O)[C@H](CC(C)C)NC(=O)[C@H](CCCCN)NC(=O)[C@H](CC(C)C)NC(=O)[C@H](CCC(N)=O)NC(=O)[C@H](CC(C)C)NC(=O)[C@H](CCCNC(=N)N)NC(=O)CCCCCNC(=O)[C@@H](CCC(=O)O)NC(=O)[C@@H](CCC(=O)O)NC(=O)[C@@H](CCC(=O)O)NC(=O)[C@@H](CCC(=O)O)NC(=O)[C@@H](CCC(=O)O)NC(=O)[C@@H](CCC(=O)O)NC(=O)[C@@H](CCC(=O)O)NC(=O)[C@@H](CCC(=O)O)NC(=O)[C@H](N)CCC(=O)O)C(N)=O)C3=O)c3ccc(S(=O)(=O)O)cc3C2(C)C)C(C)(C)c2cc(S(=O)(=O)[O-])ccc21 (stereo partly drawn) [RLQLKL ACPP],percentage of cleavage by MMP-2,MMP-2,less than 3%
same,percentage of cleavage by MMP-9,MMP-9,less than 3%
same,SUV at 6 h,Tumor uptake,0.7 ± 0.27 SUV
same,cleavage by leukocyte elastase (in words),leukocyte elastase,effectively cleaved
same,percentage of cleavage by cathepsin B,cathepsin B,less than 3%
same,percentage of cleavage by tissue plasminogen activator,[2],less than 3%
same,percentage of cleavage by factor Xa,factor Xa,less than 3%
same,cleavage by matriptase (in words),matriptase [3],no cleavage
same,cleavage by cystic fluid (in words),[4],similarly to tumor tissue extracts
same,cleavage by MMP-13 (in words),MMP-13 [5],no cleavage
same,"metabolised at 2 h, 5 μM",MMP-14,< 3%
same,percentage of cleavage by urokinase plasminogen activator,"[6]; 5 μM Cy5-labeled peptide, 50 nM enzyme, 2 h, Tricine gel, UVP software",less than 3%
same,cleavage by urokinase (in words),"[6]; purified enzyme, data not shown",no cleavage
same,skin uptake versus PLGLAG ACPP (in words),PyMT mammary tumors,significantly less
same,cleavage by pancreatic elastase (in words),pancreatic elastase,effectively cleaved
same,percentage of cleavage by cathepsin L,cathepsin L,less than 3%
same,cleavage by MMP12 (in words),MMP12,minimal cleavage
same,percentage of cleavage by kallikrein 5,kallikrein 5,less than 3%
same,"metabolised at 2 h, 5 μM",factor VIIa,< 3%
same,percentage of cleavage by factor XIa,factor XIa,less than 3%
same,"metabolised at 2 h, 5 μM",cathepsin H,< 3%
same,SUV at 6 h,[7],0.39 ± 0.14 SUV
same,percentage of cleavage by thrombin,thrombin,less than 3%
same,percentage of cleavage by factor XIIa,factor XIIa,less than 3%
same,cleavage by legumain (in words),legumain [8],no cleavage
same,cleavage by MMP-8 (in words),MMP-8 [9],no cleavage
same,percentage of cleavage by factor IXa,factor IXa,less than 3%
NH2-e9-(ahx)-RLQLKL-r9-c-(Cy5)-NH2,not cleaved,legumain [10],no cleavage
same,not cleaved,matriptase [11],no cleavage
same,not cleaved,MMP-13 [12],no cleavage
same,not cleaved,enterokinase,less than 3% cleavage
same,not cleaved,[13],less than 3% cleavage
same,not cleaved,hepsin,less than 3% cleavage
same,not cleaved,MMP-8 [14],no cleavage
B1,inhibition of cystic fluid cleavage of RLQLKL ACPP (in words),[15],did not inhibit
same,inhibition of tumor extract cleavage of RLQLKL ACPP (in words),[16],did not inhibit
same,inhibition of plasmin cleavage of RLQLKL ACPP (in words),plasmin [17],did inhibit
